Test results taken from PMC9589333 (ERJ Open Research, 2022).

Experiments:
healthy male subjects = test: Phase I study; type: in vivo, human; conditions: for Body weight, mean±SD change from baseline: placebo 0.21±1.06
Procedure, shortened: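 Healthy males aged 18–45 years with BMI 18.5–29.9 kg·m−2, partially randomised to oral test compound or matching placebo. Single doses were 36 or 48 mg, fasted and patient-blinded. Twice-daily doses were 6 or 12 mg over 14 days, fed and double-blind. Drug-related AEs were graded mild, moderate or severe. ECG, laboratory tests and, for multiple dosing, suicidality were also assessed. Descriptive statistics only.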

[1] = Phase I study: pharmacokinetics of BI 1015550 in plasma and urine; type: in vivo, human; conditions: for AUCτ,1 / Cmax / RA,AUC (accumulation ratio) / RA,Cmax (accumulation ratio) / AUCτ,ss / CLR,0–120 (renal clearance) / fe0–120 (fraction excreted unchanged in urine 0–120 h) / AUC0−∞: gMean; for AUCτ,ss: steady state
Procedure, shortened: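 Oral test compound was given to healthy males as single doses (36 or 48 mg, fasted) or 6 or 12 mg twice daily (fed). Twice-daily dosing was a morning dose on day 1, none on day 2 (34-h sampling), days 3–13 twice daily, and a morning dose on day 14. Read-outs were plasma Cmax, AUC0–∞, first-dose and steady-state AUCτ, accumulation ratios and 0–120 h urinary excretion, reported as gMean with gCV.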

[2] = system: patients with idiopathic pulmonary fibrosis; test: Phase Ic study; type: in vivo, human
Procedure, shortened: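 Randomised, double-blind, placebo-controlled within-dose-group study at 11 European sites. Patients with IPF, aged ≥40 years, had no nintedanib or pirfenidone within 30 days and none planned. Dosing was oral, 18 mg twice daily, for up to 12 weeks, reduced to 4 weeks by amendment. Drug-related AEs were graded mild, moderate or severe. ECG, laboratory tests and suicidality were also assessed. Descriptive statistics only.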

[3] = Phase Ic study: pharmacokinetics of BI 1015550 in plasma; type: in vivo, human
Procedure, shortened: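 IPF patients received oral 18 mg twice daily. Plasma Cmax and AUCτ,1 were taken after the first dose on day 1, and Cmax,ss and AUCτ,ss after the morning dose on day 14. Accumulation ratios were calculated as steady-state over single-dose values. Results are reported as geometric mean with gCV.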

[4] = system: patients with idiopathic pulmonary fibrosis; test: Phase Ic study: exploratory lung function efficacy endpoints; type: in vivo, human; conditions: IPF, 18 mg twice daily
human lung fibroblast = conditions: in vitro; cited from earlier work
[5] = after single and multiple oral administration
[6] = IPF, 18 mg twice daily, placebo 40.0%

SMILES: [O-][S+]1CCc2nc(N3CCC(c4ncc(Cl)cn4)CC3)nc(NC3(CO)CCC3)c21 (centres unmarked) [BI 1015550]
- Subjects with any AE (healthy male subjects; MRD 6 mg twice daily, n=8): 2 (25.0) n (%)
- Subjects with investigator-defined drug-related AEs (healthy male subjects; MRD 6 mg twice daily, n=8): 2 (25.0) n (%)
- Body weight, mean±SD change from baseline (healthy male subjects; MRD 6 mg twice daily): –1.21±0.43 kg
- Clinically relevant laboratory finding: increase in blood triglycerides, considered drug-related (healthy male subjects; MRD 12 mg twice daily): one subject
- Subjects with any AE (healthy male subjects; MRD 12 mg twice daily, n=8): 5 (62.5) n (%)
- Subjects with investigator-defined drug-related AEs (healthy male subjects; MRD 12 mg twice daily, n=8): 4 (50.0) n (%)
- Body weight, mean±SD change from baseline (healthy male subjects; MRD 12 mg twice daily): –1.34±1.61 kg
- Suicidal ideation or behaviour (C-SSRS) (healthy male subjects; MRD part): No incidence
- Gastrointestinal disorders (healthy male subjects; MRD part, placebo 12.5%): 18.8%
- Nervous system disorders (headache) (healthy male subjects; MRD part, placebo 12.5%): 31.3%
- Subjects with AEs (healthy male subjects; MRD part, placebo 37.5%): 43.8%
- Subjects with any AE (healthy male subjects; MRD total, n=16): 7 (43.8) n (%)
- Subjects with investigator-defined drug-related AEs (healthy male subjects; MRD total, n=16): 6 (37.5) n (%)
- Subjects with any AE (healthy male subjects; SRD 36 mg single dose, n=6): 4 (66.7) n (%)
- Subjects with investigator-defined drug-related AEs (healthy male subjects; SRD 36 mg single dose, n=6): 2 (33.3) n (%)
- Subjects with any AE (healthy male subjects; SRD 48 mg single dose, n=6): 4 (66.7) n (%)
- Subjects with investigator-defined drug-related AEs (healthy male subjects; SRD 48 mg single dose, n=6): 4 (66.7) n (%)
- Deaths, severe AEs, serious AEs, AEs of special interest or other significant AEs (healthy male subjects; SRD and MRD parts): no reported
- ECG recordings or vital signs (healthy male subjects; SRD and MRD parts): no clinically relevant findings
- Intensity of all AEs (healthy male subjects; SRD and MRD parts): mild or moderate
- Gastrointestinal disorders (healthy male subjects; SRD part, placebo 16.7%): 25.0%
- Nervous system disorders (headache and dizziness) (healthy male subjects; SRD part, placebo 16.7%): 41.7%
- Subjects with AEs (healthy male subjects; SRD part, placebo 16.7%): 66.7%
- Subjects with any AE (healthy male subjects; SRD total, n=12): 8 (66.7) n (%)
- Subjects with investigator-defined drug-related AEs (healthy male subjects; SRD total, n=12): 6 (50.0) n (%)
- Subjects with drug-related AEs (healthy male subjects; multiple doses (MRD total), placebo 12.5%): 37.5%
- Subjects with drug-related AEs (healthy male subjects; single dose (SRD total), placebo 16.7%): 50.0%
- Dose proportionality of AUC ([1]; 36 mg to 48 mg single dose and 6 mg to 12 mg twice daily): dose-proportional increase in AUC
- Median time from last dosing to the maximum measured concentration [1, 5]: 1.25 to 1.52 h
- Terminal half-lives [1, 5]: 16 to 27 h
- AUCτ,1 ([1]; MRD 6 mg twice daily, after first dose, fed, n=8, gCV 24.8%): 0.564 µM·h
- Cmax ([1]; MRD 6 mg twice daily, after first dose, fed, n=8, gCV 28.2%): 103 nM
- RA,AUC (accumulation ratio) ([1]; MRD 6 mg twice daily, fed, n=8, gCV 9.91%): 1.85
- RA,Cmax (accumulation ratio) ([1]; MRD 6 mg twice daily, fed, n=8, gCV 35.0%): 1.60
- AUCτ,ss ([1]; MRD 6 mg twice daily, fed, n=8, gCV 25.7%): 1.05 µM·h
- AUCτ,1 ([1]; MRD 12 mg twice daily, after first dose, fed, n=8, gCV 15.9%): 1.37 µM·h
- Cmax ([1]; MRD 12 mg twice daily, after first dose, fed, n=8, gCV 29.9%): 229 nM
- RA,AUC (accumulation ratio) ([1]; MRD 12 mg twice daily, fed, n=8, gCV 14.8%): 1.68
- RA,Cmax (accumulation ratio) ([1]; MRD 12 mg twice daily, fed, n=8, gCV 23.6%): 1.52
- AUCτ,ss ([1]; MRD 12 mg twice daily, fed, n=8, gCV 15.8%): 2.3 µM·h
- CLR,0–120 (renal clearance) ([1]; SRD 36 mg, fasted, n=4, gCV 21.5%): 30.5^+ mL·min^−1
- fe0–120 (fraction excreted unchanged in urine 0–120 h) ([1]; SRD 36 mg, fasted, n=5, gCV 45.2%): 12.5^¶ %
- Cmax ([1]; SRD 36 mg, fasted, n=6, gCV 20.7%): 710 nM
- AUC0−∞ ([1]; SRD 36 mg, fasted, n=6, gCV 21.2%): 5910 nmol·h/L
- fe0–120 (fraction excreted unchanged in urine 0–120 h) ([1]; SRD 48 mg, fasted, n=4, gCV 13.4%): 12.1^+ %
- CLR,0–120 (renal clearance) ([1]; SRD 48 mg, fasted, n=4, gCV 20.6%): 25.2^+ mL·min^−1
- AUC0−∞ ([1]; SRD 48 mg, fasted, n=5, gCV 17.2%): 8700^¶ nmol·h·L^−1
- Cmax ([1]; SRD 48 mg, fasted, n=6, gCV 15.5%): 955 nM
- Steady state reached ([1]; multiple twice-daily administrations): ≤ 6 days
- Mean observed weight loss ([2]; IPF patients treated for up to 12 weeks, placebo –1.18): –1.74 kg
- 12-lead ECG or vital signs ([2]; IPF, 18 mg twice daily): no clinically relevant findings
- C-reactive protein (laboratory tests) ([2]; IPF, 18 mg twice daily): slight increase
- Deaths ([2]; IPF, 18 mg twice daily): no reported deaths
- Diarrhoea ([2]; IPF, 18 mg twice daily): 40.0%
- Nasopharyngitis ([2]; IPF, 18 mg twice daily): 40%
- Severe AE (considered drug related, led to discontinuation) ([2]; IPF, 18 mg twice daily): one severe AE of insomnia
- Suicidal ideation or behaviour (C-SSRS) ([2]; IPF, 18 mg twice daily): no cases
- Body weight, difference between the two treatment groups ([2]; IPF, 18 mg twice daily vs placebo): no notable difference
- AE leading to discontinuation of study drug ([2]; IPF, 18 mg twice daily, n=10): 1 (10.0) n (%)
- Investigator-defined drug-related AE ([2]; IPF, 18 mg twice daily, n=10): 9 (90.0) n (%)
- Patients requiring or prolonging hospitalisation ([2]; IPF, 18 mg twice daily, n=10): 1 (10.0) n (%)
- Patients with AESI (hepatic injury) ([2]; IPF, 18 mg twice daily, n=10): 0 (0.0) n (%)
- Patients with SAEs ([2]; IPF, 18 mg twice daily, n=10): 1 (10.0) n (%)
- Patients with other significant AEs according to ICH E3 ([2]; IPF, 18 mg twice daily, n=10): 1 (10.0) n (%)
- Severe AEs ([2]; IPF, 18 mg twice daily, n=10): 1 (10.0) n (%)
- Gastrointestinal disorders [2, 6]: 80.0%
- Infections and infestations [2, 6]: 50.0%
- Patients with drug-related AEs ([2]; IPF, 18 mg twice daily, placebo 60.0%): 90.0%
- Exposure predictions (AUC0-24,ss) versus predefined exposure threshold ([3]; 24 mg twice-daily dose group (not dosed)): exceeded the predefined exposure threshold
- Administrations until 95% of the steady-state concentration was reached ([3]; IPF, 18 mg twice daily): approximately five
- Accumulation ratio based on AUCτ ([3]; gMean, IPF, 18 mg twice daily): 1.87
- Accumulation ratio based on Cmax ([3]; gMean, IPF, 18 mg twice daily): 1.66
- AUCτ,1 ([3]; gMean, IPF, 18 mg twice daily, day 1 after first dose, n=10, gCV 18.2%): 1.99 µM·h
- Cmax ([3]; gMean, IPF, 18 mg twice daily, day 1 after first dose, n=10, gCV 23.1%): 277 nM
- AUCτ,ss ([3]; gMean, IPF, 18 mg twice daily, day 14 steady state, n=10, gCV 49.5%): 3.72 µM·h
- Difference in pharmacokinetic parameters between healthy volunteers and patients with IPF ([3]; in vivo): no difference
- Effect on lung function parameters ([4]; over the course of the trial): no clear effect
- Trend towards a slight reduction in FVC over time (seen in placebo group) ([4]; data not shown): not observed
- Human lung fibroblast proliferation (human lung fibroblast): inhibition
- Myofibroblast transformation (human lung fibroblast): inhibition
